Results from ChEMBL document CHEMBL4513216, “Probing the Open Global Health Chemical Diversity Library for Multistage-Active Starting Points for Next-Generation Antimalarials” (ACS Infect Dis, 2020).

Test: Toxicity liver stage against HepG2, at 10uM
Type: cell-based
Parameters: test concentration 10 uM, cell line HepG2-A16-CD81EGFP
Conditions: human, HepG2-A16-CD81EGFP cells; read-out: INHIBITION
Summary of the method: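 Uninfected HepG2-A16-CD81EGFP cells, 3 × 10^3 per well, 1536-well, plated on prespotted compound at 10 μM final, parasite-free screening media added to match infected plates; puromycin 10 μM positive, DMSO 0.5% negative; run in parallel with 48 h PbLuc assay at 37 °C, 5% CO2; viability by CellTiter-Glo luminescence, normalized to controls.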

SMILES	cytotoxicity at 10 µM [%]
CCc1ncncc1C(=O)N1CCN(Cc2cscn2)CC1	0.512
O=C([C@@H]1CCCO1)N1CCOCC2(CCN(Cc3cccnc3)C2)C1 (stereo partly drawn)	-108
CCN(Cc1ccc2c(c1)OCCO2)C(=O)NCc1cc[nH]n1	1.54
CS(=O)(=O)NC[C@]12COC[C@H]1CN(C(=O)Cc1ccccc1F)C2	-2.57
COc1cc(CNC(C)c2cccc(Cl)c2)cc(OC)c1OC (stereo not drawn)	5.02
CCC(Nc1nnnn1-c1ccccc1)C(=O)Nc1ccccc1C (stereo not drawn)	-13.1
CCOC1CCN(C(=O)NCc2cccc(-n3cccn3)c2)CC1	0.944
Fc1cccc(-n2cccn2)c1NCc1nnc(C2CC2)o1	-5.48
CN(Cc1ccsc1)Cc1nc(-c2cnccn2)no1	-0.164
CC(C)n1ccnc1C1CCCN(Cc2ccc(F)c(F)c2)C1 (stereo not drawn)	3.89
CC1c2ncc(Cn3cncn3)n2CCN1CC1CCOCC1 (stereo not drawn)	2.84
CCOC(=O)c1nc(CN2CCC(NC(=O)C(C)C)CC2)cs1	-2.98
Cc1ccnc(OC[C@]23COC[C@H]2CN(C(=O)c2cnccn2)C3)n1	-7.1
CC(=O)N(C)Cc1cccc(NC(=O)N(C)CCc2cccs2)c1	-2.67
COc1ccc(C(=O)C2CCCN(CCc3ccccc3)C2)c(OC)c1 (stereo not drawn)	7.8
Cn1ccc(C(=O)N2CCN(c3nccs3)CC2)cc1=O	-18.1
CC(C)S(=O)(=O)N1CCOC(CCc2ccccc2)C1 (stereo not drawn)	-4.53
CCn1cc(CN2CCC(N3CCC(O)CC3)CC2)cc1C#N	0.371
CSC(C)C(=O)N1CCCN(c2ncccc2C#N)CC1 (stereo not drawn)	-1.2
COCCN1CCC(C)(c2cc(O)[nH]n2)CC1	2.02
COCCN(C(=O)c1cc(C)no1)c1ccc(C#N)cc1	6.51

SMILES	cytotoxicity at 10 µM [%]
CCn1ccnc1-c1nccn1-c1ccccc1CN1CCOCC1	14.1
COc1ccc(CN(C)C2CSCCSC2)c2cccnc12	31.7
COc1ccc(S(=O)(=O)NC(=O)C(C)OC)c(OC)c1 (stereo not drawn)	-6.67
Cc1ccc(CNS(=O)(=O)C=c2[nH]c(=O)n3cccc3c2=O)cc1	6.38
CS(=O)(=O)N1CCN(Cc2ccc(F)cc2Br)CC1	0.0667
Cc1ccccc1CNC(=O)Cc1c(C)nc2cc(=O)[nH]n2c1C	-2.35
O=C(c1cnc2ccccn12)N1CCCC(c2ccn[nH]2)C1 (stereo not drawn)	-5.28
Clc1ccccc1OC1CCN(CC2CCOC2)CC1 (stereo not drawn)	-9.85
O=C(CC1CC1)N1CCC2(CC1)CN(c1ncc(F)cn1)CCO2	-72.8
CC(C)COCC1CN(Cc2ccc3c(c2)OCO3)Cc2ncn(C)c21 (stereo not drawn)	-10.7
O=C(CC1=CCCCC1)Nc1ccc(CN2C(=O)CCC2=O)cc1	0.719
Cc1cc(N[C@H]2CCCC[C@@H]2O)n2nccc2n1	-1.42
CCn1ccc2ccnc(CC3CN(C(=O)c4cnco4)C3)c21	-6.61
COc1cc(C(=O)NS(=O)(=O)c2cc(Cl)sc2Cl)ccc1OC(F)F	-13.9
CCC(=O)N1CCC(n2cc(C(C)(C)O)nn2)CC1	3.92
CN(C)C1(CNC(=O)CC=Cc2ccc(F)cc2)CCOCC1	8.99
O=C(C1CC=CC1)N1CC[C@H]2[C@@H]1CCC(=O)N2c1ccccc1	8.88
Cn1nc(CNC(=O)CC#N)c2c1CN(C(N)=O)CC2	3.8
NC(=O)C1CCN(CCCNC(=O)Nc2nccs2)CC1	-0.287
CN(C)C(=O)NC1COC2(CCN(Cc3ccc(N(C)C)cc3)CC2)C1 (stereo not drawn)	-77
COCc1nccc(C2CCCN(Cc3ccccc3C#N)C2)n1 (stereo not drawn)	6.05

SMILES	cytotoxicity at 10 µM [%]
CC1(CNS(=O)(=O)c2cccc(C(=O)N3CCSCC3)c2)COC1	-6.69
O=C(NC[C@H]1OC[C@@H](NCc2ccccn2)[C@@H]1O)c1ccncc1	-9.77
Cn1c(=O)ccn(CC(=O)NCC2Cc3ccccc3O2)c1=O (stereo not drawn)	-0.387
Cc1ccc(C2CSCCN2C(=O)c2cccs2)o1 (stereo not drawn)	3.82
O=C(NC1CCCN(CCCc2ccccc2)C1)c1ccc(Cl)s1 (stereo not drawn)	57.5
Nc1nc2c(c(NCc3nc(-c4ccncc4)n[nH]3)n1)CCCC2	-0.0554
O=C(N1CCOCC1)N1CCc2ncc(CN3CCCCC3)n2CC1	-87.7
O=C(c1ccncn1)N1CCO[C@H]2[C@@H](OCc3cccnc3)CC[C@@H]21	-7.69
CCc1ncc2c(n1)CN(Cc1nnc(Cc3ccccc3)o1)CC2	-3.04
CC(C)c1nc2n(n1)CC(NCc1ncc(-c3ccccc3)o1)CC2 (stereo not drawn)	-0.361
N#Cc1ccc(NCCCOCC2CCCO2)c(F)c1 (stereo not drawn)	0.536
COCCN1CCN(c2ncnc3nc(C)cc(C)c23)CC1	2.42
Cc1ccc(NC2CCN(C(=O)c3ccncc3)CC2)nn1	8.85
O=C(c1ncoc1-c1ccco1)N(Cc1ccco1)CC1CCCO1 (stereo not drawn)	-2.05
CCC(C)(O)CNc1ccc(S(=O)(=O)C(F)F)cc1 (stereo not drawn)	12.2
N#CCCn1cnc2c(Br)cccc2c1=O	4.65
CCOc1cc(CN(C)CCCO)ccc1OC(F)F	-14.1
Cc1cccc(N2CC[C@@H]3CN(Cc4csc(C)n4)CCO[C@@H]3C2)n1	-4.51
Cc1nnc(C(C)Nc2ccc(OCCc3ccccc3)nc2)o1 (stereo not drawn)	-4.08
Cc1cc(N2CCC3(CCCN(CCO)C3=O)C2)nc(C)c1C#N (stereo not drawn)	7.41
N#Cc1cccc(CN2C[C@@H]3CN(c4ncccn4)C[C@@H]3C2)c1	8.04

SMILES	cytotoxicity at 10 µM [%]
CC(C)CC(C(=O)N(C)Cc1ncnn1C)N1CCCCC1=O (stereo not drawn)	-0.159
Cc1n[nH]c(C)c1CCCNCc1cn(CCC(N)=O)c2ccccc12	8.45
O=C(NC1CC1)c1nc(COc2ccc3c(c2)OCO3)no1	3.97
c1ccc2oc(CN3CCOC(Cn4cccn4)C3)nc2c1 (stereo not drawn)	-18.2
COc1cc(CNC(C)Cn2cccn2)cc(OC)c1OC (stereo not drawn)	-4.23
CCN(Cc1ccoc1)C(=O)C1CCN(C(=O)OC(C)(C)C)C1 (stereo not drawn)	-15.5
O=C(NCCc1ccc(I)s1)N1CCC1	-11.1
CCc1nc(CN(C)CC(=O)NC(C)C)cs1	1.48
CN(Cc1ccco1)C(=O)CN1CCCC1c1cccs1 (stereo not drawn)	-3.62
COCCCNC(=O)C(C)n1nc(-c2ccco2)cc(N)c1=O (stereo not drawn)	0.152
Cc1nc(CN2CCc3nc(N4CCCC4)nc(NC(C)C)c3C2)cs1	2.72
CC(C)(C)c1cc(=O)[nH]c(C2(N)CCCC2)n1	8.79
O=C(Nc1ccc(-n2cccn2)cc1)N1CCC(O)C1 (stereo not drawn)	19.9
CC(C)c1cc(C(=O)N2CCNCC2C(=O)NCc2ccncc2)on1 (stereo not drawn)	-7.6
N#Cc1nc(COc2ccc3c(c2)OCO3)oc1NC1CCCCC1	-41.4
NC(=O)CCn1ccc(NC(=O)C2(c3ccc(F)cc3)CCC2)n1	-1.03
O=C(NCc1cccs1)c1nc2c(o1)CN(c1ncccn1)C2	-0.664
CSCC(=O)N1C[C@H](c2ccc(C)o2)[C@@H](N)C1	6.6
CCOc1cc(CN(C)CC(=O)O)ccc1OC(F)F	7.99
OC1CCCOC12CCN(Cc1nnc(-c3cccnc3)o1)CC2 (stereo not drawn)	4.49
